Holding throughout (conditions): stereoisomer not certain
For one test, the system named is T1, A0A140T8K0.
T1 sequence (whole entry): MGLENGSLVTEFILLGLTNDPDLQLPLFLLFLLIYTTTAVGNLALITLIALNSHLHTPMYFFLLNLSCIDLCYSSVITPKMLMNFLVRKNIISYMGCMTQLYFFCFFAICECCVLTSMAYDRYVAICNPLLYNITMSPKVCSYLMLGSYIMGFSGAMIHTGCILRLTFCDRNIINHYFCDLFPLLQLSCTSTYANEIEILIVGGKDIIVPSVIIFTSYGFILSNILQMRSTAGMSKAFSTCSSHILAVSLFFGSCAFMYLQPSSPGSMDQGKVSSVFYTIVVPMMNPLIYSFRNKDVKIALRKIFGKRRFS
The method, boiled down:
(§1)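 Transient luciferase assays in mammalian cell lines were common, though methods varied by source. The values come from published papers and their supplementary material, with extra details from the original authors when needed. Responsive refers to a measured signal the original authors judged statistically different from baseline, and non-responsive (inactive) to the remainder.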

The test system of a further test is T2, A0A140T8K4.
T2 sequence (whole entry): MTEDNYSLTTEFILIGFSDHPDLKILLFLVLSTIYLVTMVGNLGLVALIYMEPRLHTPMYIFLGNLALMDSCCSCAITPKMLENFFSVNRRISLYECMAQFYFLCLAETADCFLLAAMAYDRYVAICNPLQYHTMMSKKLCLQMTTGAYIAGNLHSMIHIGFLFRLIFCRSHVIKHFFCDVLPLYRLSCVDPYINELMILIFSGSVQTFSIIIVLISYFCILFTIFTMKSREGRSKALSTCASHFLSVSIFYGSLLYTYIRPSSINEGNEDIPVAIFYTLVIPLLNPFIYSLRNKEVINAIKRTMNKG
In a few lines:
as §1

In another test the test system is T3, A0A1L1SVG7.
T3 sequence (whole entry): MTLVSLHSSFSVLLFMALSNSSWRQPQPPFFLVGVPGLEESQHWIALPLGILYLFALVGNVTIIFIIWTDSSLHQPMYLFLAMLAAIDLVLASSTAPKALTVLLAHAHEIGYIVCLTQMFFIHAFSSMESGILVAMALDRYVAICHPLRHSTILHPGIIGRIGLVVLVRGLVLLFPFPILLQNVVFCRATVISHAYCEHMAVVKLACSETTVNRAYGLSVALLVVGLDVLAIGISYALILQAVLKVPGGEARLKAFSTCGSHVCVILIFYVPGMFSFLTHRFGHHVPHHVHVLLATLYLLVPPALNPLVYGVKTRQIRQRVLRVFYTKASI
In a few lines:
as §1

Another test concerns O10A2 H43R H207R K258T. In a few lines:
as §1

The subject of the next test is O10A3 C8G. The method, boiled down:
as §1

A further test relates to O10A6. In a few lines:
as §1

Another test concerns O10AD G65C. In a few lines:
as §1

The test system of a further test is O10D3 V134A R197K. The method, boiled down:
as §1

The next test has as its system O10G4 L24P V195E. The method, boiled down: as §1
The next test relates to O10G7 A18V P19Q G20A. The method, boiled down:
as §1

A further test concerns O10G7 I28V. In a few lines: as §1
O10G7 I28V, sequence (as listed by the source, stated change not applied): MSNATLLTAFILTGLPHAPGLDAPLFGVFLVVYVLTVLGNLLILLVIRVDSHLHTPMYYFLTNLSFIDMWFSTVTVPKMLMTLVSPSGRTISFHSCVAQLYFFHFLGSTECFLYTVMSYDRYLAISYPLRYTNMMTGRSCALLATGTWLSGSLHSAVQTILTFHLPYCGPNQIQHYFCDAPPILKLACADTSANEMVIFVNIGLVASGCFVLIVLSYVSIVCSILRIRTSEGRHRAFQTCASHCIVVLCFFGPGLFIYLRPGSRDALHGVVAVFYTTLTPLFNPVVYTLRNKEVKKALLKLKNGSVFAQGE
The test system of a further test is O10H2. In a few lines:
as §1

A further test concerns O10H3 R54H. In a few lines:
as §1

Another test deals with O10H4 I50V. In a few lines:
as §1

Another test has as its system O10H5 S268Y. The method, boiled down:
as §1

In the next test the test system is O10J1 M62I I103M. The method, boiled down:
as §1

A further test concerns O10J1 M62I. The method, boiled down: as §1
O10J1 M62I, sequence (as listed by the source, stated change not applied): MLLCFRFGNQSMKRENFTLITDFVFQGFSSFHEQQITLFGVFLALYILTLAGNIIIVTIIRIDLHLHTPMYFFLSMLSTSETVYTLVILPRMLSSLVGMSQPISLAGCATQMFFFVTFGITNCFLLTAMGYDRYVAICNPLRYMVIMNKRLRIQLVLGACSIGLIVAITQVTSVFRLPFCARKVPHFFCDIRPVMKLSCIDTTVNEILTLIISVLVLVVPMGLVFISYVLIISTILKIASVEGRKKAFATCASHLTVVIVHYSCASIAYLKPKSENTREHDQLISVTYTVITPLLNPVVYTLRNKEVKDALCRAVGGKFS
A further test has as its system O10J3 Q235R E319G. The method, boiled down:
as §1

For another test, the system named is O10P1 R195K. In a few lines: as §1
O10P1 R195K, sequence (as listed by the source, stated change not applied): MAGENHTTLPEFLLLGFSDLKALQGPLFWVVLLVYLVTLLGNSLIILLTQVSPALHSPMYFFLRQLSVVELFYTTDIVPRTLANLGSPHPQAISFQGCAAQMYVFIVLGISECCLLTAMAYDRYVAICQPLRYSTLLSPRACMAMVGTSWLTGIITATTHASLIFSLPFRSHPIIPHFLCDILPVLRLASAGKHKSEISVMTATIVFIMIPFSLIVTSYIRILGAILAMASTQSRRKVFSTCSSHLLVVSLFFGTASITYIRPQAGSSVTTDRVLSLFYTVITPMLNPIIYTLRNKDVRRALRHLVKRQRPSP
A further test has as its system O10Q1 E12D. The method, boiled down: as §1
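Also: active if original authors judged signal statistically different from baseline.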

O10H2, sequence (as listed by the source): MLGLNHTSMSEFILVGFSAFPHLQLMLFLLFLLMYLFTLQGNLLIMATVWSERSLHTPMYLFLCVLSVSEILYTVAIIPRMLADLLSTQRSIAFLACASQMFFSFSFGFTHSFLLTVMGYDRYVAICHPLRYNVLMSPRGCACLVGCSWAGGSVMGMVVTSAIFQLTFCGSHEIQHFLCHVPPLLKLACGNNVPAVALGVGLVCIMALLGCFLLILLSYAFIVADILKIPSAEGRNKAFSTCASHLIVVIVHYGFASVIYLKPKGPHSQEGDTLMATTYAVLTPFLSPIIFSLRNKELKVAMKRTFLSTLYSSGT
O10A6, sequence (as listed by the source): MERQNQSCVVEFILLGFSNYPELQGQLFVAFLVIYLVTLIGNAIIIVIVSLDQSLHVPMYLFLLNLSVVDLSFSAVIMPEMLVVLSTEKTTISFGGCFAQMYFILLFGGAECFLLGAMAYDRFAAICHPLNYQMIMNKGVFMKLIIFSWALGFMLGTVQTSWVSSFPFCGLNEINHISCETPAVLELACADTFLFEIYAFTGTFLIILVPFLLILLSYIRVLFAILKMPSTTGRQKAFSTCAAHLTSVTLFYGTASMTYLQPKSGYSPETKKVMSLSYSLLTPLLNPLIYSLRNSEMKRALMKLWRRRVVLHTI
O10A3 C8G, sequence (as listed by the source): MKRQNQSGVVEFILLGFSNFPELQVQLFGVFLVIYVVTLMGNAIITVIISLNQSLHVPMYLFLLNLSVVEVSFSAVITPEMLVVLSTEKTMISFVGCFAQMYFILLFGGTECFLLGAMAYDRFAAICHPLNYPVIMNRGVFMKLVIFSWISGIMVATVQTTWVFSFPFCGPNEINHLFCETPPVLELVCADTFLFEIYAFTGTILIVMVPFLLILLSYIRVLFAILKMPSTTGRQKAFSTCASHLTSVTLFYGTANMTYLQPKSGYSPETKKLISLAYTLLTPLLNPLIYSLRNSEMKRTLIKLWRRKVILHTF
O10H4 I50V, sequence (as listed by the source, stated change not applied): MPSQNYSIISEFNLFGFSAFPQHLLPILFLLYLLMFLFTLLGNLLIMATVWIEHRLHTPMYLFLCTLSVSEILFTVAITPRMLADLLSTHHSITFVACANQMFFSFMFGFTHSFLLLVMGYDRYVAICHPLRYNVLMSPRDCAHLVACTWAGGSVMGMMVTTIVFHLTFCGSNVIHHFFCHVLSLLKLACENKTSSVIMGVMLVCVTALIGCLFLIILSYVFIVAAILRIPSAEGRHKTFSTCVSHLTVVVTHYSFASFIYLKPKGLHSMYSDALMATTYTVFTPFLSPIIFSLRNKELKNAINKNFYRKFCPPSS
O10AD G65C, sequence (as listed by the source, stated change not applied): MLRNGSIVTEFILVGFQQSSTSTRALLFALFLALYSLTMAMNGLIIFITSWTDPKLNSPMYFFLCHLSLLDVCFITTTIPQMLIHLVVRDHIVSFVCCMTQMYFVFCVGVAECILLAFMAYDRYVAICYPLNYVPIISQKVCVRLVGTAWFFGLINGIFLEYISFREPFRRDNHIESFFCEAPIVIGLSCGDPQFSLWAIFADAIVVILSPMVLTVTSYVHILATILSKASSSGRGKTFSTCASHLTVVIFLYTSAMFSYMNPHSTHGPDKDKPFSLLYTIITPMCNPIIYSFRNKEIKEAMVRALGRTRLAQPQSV
O10H5 S268Y, sequence (as listed by the source, stated change not applied): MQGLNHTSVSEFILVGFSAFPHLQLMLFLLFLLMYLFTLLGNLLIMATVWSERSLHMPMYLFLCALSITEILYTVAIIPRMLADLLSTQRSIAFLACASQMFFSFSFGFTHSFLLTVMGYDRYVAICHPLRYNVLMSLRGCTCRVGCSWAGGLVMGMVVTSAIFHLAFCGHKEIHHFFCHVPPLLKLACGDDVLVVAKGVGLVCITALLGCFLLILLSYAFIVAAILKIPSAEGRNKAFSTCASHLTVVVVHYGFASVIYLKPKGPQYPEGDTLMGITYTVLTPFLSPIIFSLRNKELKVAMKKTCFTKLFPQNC
O10H3 R54H, sequence (as listed by the source, stated change not applied): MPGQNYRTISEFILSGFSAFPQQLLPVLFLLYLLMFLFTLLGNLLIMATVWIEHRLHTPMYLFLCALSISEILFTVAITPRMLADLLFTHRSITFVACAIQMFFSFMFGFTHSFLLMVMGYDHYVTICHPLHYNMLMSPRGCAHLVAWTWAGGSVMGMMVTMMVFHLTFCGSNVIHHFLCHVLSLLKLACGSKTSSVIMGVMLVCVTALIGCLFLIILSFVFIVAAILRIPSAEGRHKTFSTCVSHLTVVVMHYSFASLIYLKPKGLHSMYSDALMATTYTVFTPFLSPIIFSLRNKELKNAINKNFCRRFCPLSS
O10Q1 E12D, sequence (as listed by the source, stated change not applied): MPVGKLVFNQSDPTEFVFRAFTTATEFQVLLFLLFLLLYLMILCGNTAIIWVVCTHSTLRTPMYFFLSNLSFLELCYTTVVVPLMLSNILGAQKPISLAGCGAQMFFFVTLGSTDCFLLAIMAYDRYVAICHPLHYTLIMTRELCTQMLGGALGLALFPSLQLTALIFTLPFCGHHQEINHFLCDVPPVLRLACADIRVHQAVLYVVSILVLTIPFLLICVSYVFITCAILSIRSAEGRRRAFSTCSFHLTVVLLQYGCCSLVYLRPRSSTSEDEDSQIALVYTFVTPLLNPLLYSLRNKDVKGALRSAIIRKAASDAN

`COc1ccc(C=O)cc1`: the “odorant receptor agonist call” value in the test on A0A140T8K0 was “inactive”.
The same measure, in the same setting: the same measure for `Oc1ccccc1Br`: “inactive”.
Still for that read-out and setting: in the case of `C=C(C)C1CC=C(C=O)CC1` (stereo not given) it was “inactive”; in that of `CCCCCCC(Br)C(=O)O` (stereo not given), “inactive”; in that of `OCc1ccc2c(c1)OCO2`, “inactive”.
With `CCC1CCC(=O)O1` (stereo not given), the “odorant receptor agonist call” value in the test on A0A140T8K4 and with A0A1L1SVG7 was “inactive” in each case.
On to `Cc1ccc(OC(=O)Cc2ccccc2)cc1`, for which, in the test on A0A140T8K0, the “odorant receptor agonist call” value was “inactive”.
Turning to `O=Cc1ccccc1`, the “odorant receptor agonist call” value in the test with A0A140T8K0 was “inactive”.
As to `CSSC`, the “odorant receptor agonist call” value in the test with A0A140T8K0 was “inactive”.
The same measure, in the same setting: the same measure for `O=Cc1ccc2c(c1)OCO2`: “inactive”; for `CC(C=O)Cc1ccc2c(c1)OCO2` (stereo not given): “inactive”.
For the molecule `C=CCOC(=O)Cc1ccccc1`, the “odorant receptor agonist call” value in the test with A0A140T8K0, with A0A140T8K4, in the test with A0A1L1SVG7, in the test with O10A2 H43R H207R K258T, with O10A3 C8G and with O10A6 was “inactive” throughout. Further, the “odorant receptor agonist call” value with O10AD G65C, in the test on O10D3 V134A R197K, in the test on O10G4 L24P V195E, with O10G7 A18V P19Q G20A, in the test with O10G7 I28V and in the test with O10H2 was “inactive” in each case. Further, the “odorant receptor agonist call” value in the test on O10H3 R54H, in the test with O10H4 I50V, with O10H5 S268Y, with O10J1 M62I I103M, in the test on O10J1 M62I and in the test with O10J3 Q235R E319G was “inactive” throughout. Moreover, the “odorant receptor agonist call” value in the test on O10P1 R195K and in the test on O10Q1 E12D was “inactive” in each case.
On to `O=c1cc(O)c2ccccc2o1`, for which the “odorant receptor agonist call” value with A0A140T8K0, in the test on A0A140T8K4 and in the test on A0A1L1SVG7 was “inactive” throughout.
In the case of `O=CC=Cc1ccccc1`, the “odorant receptor agonist call” value with A0A140T8K0 was “inactive”. In the test on O10H2, the “odorant receptor agonist call” value is “active”.
As to `C=CCc1ccccc1`, the “odorant receptor agonist call” value with A0A140T8K4 and with A0A1L1SVG7 was “inactive” throughout.
`CCCCC(Br)C(=O)O` (stereo not given): the “odorant receptor agonist call” value in the test with A0A140T8K0 is “inactive”.

Source of the values: the M2OR odorant receptor database.
